Results from ChEMBL document CHEMBL1123828, “Carbostyril derivatives having potent beta-adrenergic agonist properties” (J Med Chem, 1987).

How the values were obtained:
Rattus norvegicus [1] = organism: Rattus norvegicus; assay: The compound was evaluated for the intrinsic activity compared to (-)-isoproterenol.; format: functional
Adrenergic receptor beta = Adrenergic receptor beta (Rattus norvegicus, UniProt P18090+P10608+P26255); assay: The compound was evaluated for the inhibition of [125I]cyanopindolol binding to beta adrenergic receptor in rat reticulocyte membrane.; format: cell membranes
Rattus norvegicus [2] = organism: Rattus norvegicus; assay: The compound was evaluated for its ability to stimulate adenylate cyclase activity; format: functional
In short: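 Rat reticulocyte membranes (0.01–0.05 mg protein) incubated 10 min at 32 °C in 50 mM Tris-HCl pH 7.4 with 1.6 mM ATP, 5 mM MgCl2, 1 mM EGTA, 10 mM theophylline, 0.01% BSA, creatine phosphokinase/phosphocreatine, 0.5 mM GTP and varying ligand concentrations. Stopped by boiling with EDTA buffer; cAMP measured by competitive protein binding. Basal and GTP activity subtracted; EC50 from dose-effect analysis.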

Compound | IA (Rattus norvegicus [1]) | IC50 (Adrenergic receptor beta) | EC50 (Rattus norvegicus [2])
CC(C)(Cc1ccc(NC(=O)CBr)cc1)NCC(O)c1ccc(O)c2nc(O)ccc12 (centres undefined) | 1.2 | 5.3 nM | 8.5 nM
CC(C)(Cc1ccccc1)NCC(O)c1ccc(O)c2nc(O)ccc12 (centres undefined) | 1 | 3.1 nM | 6.9 nM
CC(C)(Cc1ccc(N)cc1)NCC(O)c1ccc(O)c2nc(O)ccc12 (centres undefined) | 1 | 22 nM | 14.2 nM
CC(C)(Cc1ccc(I)cc1)NCC(O)c1ccc(O)c2nc(O)ccc12 (centres undefined) | 1.3 | 7.6 nM | 5.6 nM
CC(C)NCC(O)c1ccc(O)c(O)c1 (single isomer, unassigned; (-)) [ISOPROTERENOL] | 1 | – | 226 nM
